Assay results as given in ChEMBL document CHEMBL4477209, “Indole-2-carboxamide-based MmpL3 Inhibitors Show Exceptional Antitubercular Activity in an Animal Model of Tuberculosis Infection” (J Med Chem, 2016).
≈ marks a conversion by molar mass, not a printed value. Calls of active or inactive are those of the source. The rule behind the calls is not given here.

Experiments:
[1] = target: Voltage-gated inwardly rectifying potassium channel KCNH2 (Homo sapiens, UniProt Q12809); test: Inhibition of human ERG
[2] = test system: Mycobacterium tuberculosis; test: Antimycobacterial activity against Mycobacterium tuberculosis H37Rv infected in BALB/c mouse model assessed as bacterial growth inhibition in lungs at 100 mg/kg administered daily via oral gavage for 5 days per week measured after 28 days post dosage co-treated with 10 mg/kg of rifampin by Bliss synergy model based analysis; assay type: functional, organism-based
How it was run: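 Female BALB/c mice, 4-6 weeks old, aerosol-infected with H37Rv, day 1 implantation 3.4-log CFU per lung. Treatment from day 14: 100 mg/kg plus rifampin 10 mg/kg by oral gavage, doses at least 1 h apart, daily 5 days/week. Single-drug arms and untreated infected controls included, four mice per group. Lung CFU counted at day 28 of treatment on 7H11 selective agar.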

[3] = test system: Mycobacterium tuberculosis H37Rv; test: Inhibition of MmpL3 in clinical isolates of drug sensitive Mycobacterium tuberculosis H37Rv after 7 to 14 days by alamar blue assay
[4] = test system: Mycobacterium tuberculosis; test: Antimycobacterial activity against Mycobacterium tuberculosis H37Rv assessed as growth inhibition at 0.5 times MIC after 7 to 14 days in presence of 0.0313 times MIC of rifampin by alamar blue assay based Bliss synergy model analysis; assay type: functional
How it was run: (§1)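 Checkerboard of 2-fold dilutions, 4.0 to 0.0313 × MIC of each drug combined with rifampin. M. tuberculosis H37Rv at 1 × 10^4 CFU per well in 200 μL. Single-drug, blank and full-growth controls included. alamarBlue read-out, percent inhibition calculated. Bliss independence applied to wells below 1 × MIC; Δfaxy > 0 taken as synergy, < 0 as antagonism.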

[5] = test system: Mycobacterium tuberculosis; test: Antimycobacterial activity against Mycobacterium tuberculosis H37Rv assessed as growth inhibition at 0.25 times MIC after 7 to 14 days in presence of 0.25 times MIC of rifampin by alamar blue assay based by Bliss synergy model analysis; assay type: functional; how it was run: as §1
[6] = AUMClast in BALB/c mouse plasma at 100 mg/kg administered via oral gavage after 0.25 to 24 hrs by LC-MS analysis; assay type: ADME, organism-based; settings: in vivo
How it was run: (§2)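 Female BALB/c mice (20 g), single oral gavage dose of 100 mg/kg. Cardiac blood and lungs taken at 0, 0.25, 0.5, 1, 2, 4, 8 and 24 h (n = 3 per time point). Plasma separated by centrifugation; lungs bead-beaten in water and supernatant recovered. Drug quantified by LC-MS/MS against an indole-2-carboxamide internal standard. Parameters derived by noncompartmental analysis.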

[7] = Mutagenicity in Salmonella typhimurium TA1535; assay type: toxicity; settings: salmonella enterica subsp. enterica serovar typhimurium
[8] = Mean residence time (last) in BALB/c mouse lung at 100 mg/kg administered via oral gavage by LC-MS analysis; assay type: ADME, organism-based; how it was run: as §2
Cytochrome P450 2C9 = Cytochrome P450 2C9 (Homo sapiens, UniProt P11712); test: Inhibition of CYP2C9 (unknown origin); assay type: ADME
[9] = AUMClast in BALB/c mouse lung at 100 mg/kg administered via oral gavage after 0.25 to 24 hrs by LC-MS analysis; assay type: ADME, organism-based; settings: in vivo; how it was run: as §2
[10] = Mutagenicity in Salmonella typhimurium TA98 assessed as increase in ratio of revertant colonies at 500 microg/plate in presence of S9 liver fraction relative to control; assay type: toxicity, subcellular; settings: salmonella enterica subsp. enterica serovar typhimurium
How it was run: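 Bacterial reverse mutation test in S. typhimurium TA98 with S9 liver fraction, at 500 and 5000 μg/plate. Revertant colony count expressed as a ratio to the DMSO solvent control; 2-aminoanthracene as positive control.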

[11] = test system: Mycobacterium tuberculosis; test: Antimycobacterial activity against Mycobacterium tuberculosis H37Rv infected in BALB/c mouse model assessed as reduction in CFU counts in lung at 200 mg/kg administered daily via oral gavage for 5 days per week measured after 28 days post dosage relative to control; assay type: functional
How it was run: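 Bactericidal-dose model in aerosol-infected BALB/c mice given 25, 50, 100 or 200 mg/kg orally in 0.5% carboxymethylcellulose in water for 4 weeks. Lung CFU compared with the count at treatment initiation; survival also recorded.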

[12] = test system: Mycobacterium tuberculosis; test: Inhibition of MmpL3 in clinical isolates of drug sensitive Mycobacterium tuberculosis V4207 after 7 to 14 days by alamar blue assay
[13] = Oral bioavailability in BALB/c mouse at 100 mg/kg administered for 30 to 120 mins followed by Mycobacterium tuberculosis H37Rv addition to compound treated serum incubated for 7 days by alamar blue reagent based serum inhibition titration assay; assay type: ADME, organism-based; settings: in vivo
How it was run: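 Six-week-old female BALB/c mice (20 g) given one oral dose as suspension in 0.5% CMC in water; isoniazid 10 mg/kg as positive control, vehicle as negative. Serum collected at 30, 60 and 120 min, pooled from three mice per time point, 2-fold serially diluted. 10^4 CFU H37Rv added per well, 7 days at 37 °C. alamarBlue added for 16−18 h, fluorescence read at Ex544/Em590 and plotted against serum titration.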

[14] = Mutagenicity in Salmonella typhimurium TA98; assay type: toxicity; settings: salmonella enterica subsp. enterica serovar typhimurium
[15] = test system: Mycobacterium tuberculosis; test: Antimycobacterial activity against Mycobacterium tuberculosis H37Rv infected in BALB/c mouse model assessed as reduction in CFU counts in lung at 100 mg/kg administered daily via oral gavage for 5 days per week measured after 28 days post dosage relative to control; assay type: functional
How it was run: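 Female BALB/c mice, 4-6 weeks old, aerosol-infected with H37Rv (about 10^3 CFU); five mice taken on day 1 for lung implantation CFU. From day 1, 12.5, 25, 50 or 100 mg/kg in 0.5% carboxymethylcellulose by daily oral gavage, 5 days/week. Ethambutol 100 mg/kg as positive control, untreated infected mice as negative, 5 mice per group. Lung homogenates plated on 7H11 selective agar on days 14 and 28.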

Cytochrome P450 2C9, sequence (P11712 whole entry): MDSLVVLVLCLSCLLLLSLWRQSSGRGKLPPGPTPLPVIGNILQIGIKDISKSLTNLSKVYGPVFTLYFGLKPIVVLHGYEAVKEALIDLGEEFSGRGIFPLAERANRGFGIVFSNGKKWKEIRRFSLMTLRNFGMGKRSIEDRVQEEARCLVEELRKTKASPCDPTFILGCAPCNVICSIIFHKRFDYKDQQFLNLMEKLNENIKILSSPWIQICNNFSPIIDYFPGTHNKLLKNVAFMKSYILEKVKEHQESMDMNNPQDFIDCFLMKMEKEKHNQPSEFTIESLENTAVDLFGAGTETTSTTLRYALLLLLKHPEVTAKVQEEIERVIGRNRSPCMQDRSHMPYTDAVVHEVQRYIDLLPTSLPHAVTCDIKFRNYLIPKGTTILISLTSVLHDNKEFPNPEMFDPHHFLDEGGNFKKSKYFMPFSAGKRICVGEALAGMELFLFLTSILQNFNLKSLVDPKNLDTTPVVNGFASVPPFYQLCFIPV
Voltage-gated inwardly rectifying potassium channel KCNH2, sequence (Q12809 whole entry): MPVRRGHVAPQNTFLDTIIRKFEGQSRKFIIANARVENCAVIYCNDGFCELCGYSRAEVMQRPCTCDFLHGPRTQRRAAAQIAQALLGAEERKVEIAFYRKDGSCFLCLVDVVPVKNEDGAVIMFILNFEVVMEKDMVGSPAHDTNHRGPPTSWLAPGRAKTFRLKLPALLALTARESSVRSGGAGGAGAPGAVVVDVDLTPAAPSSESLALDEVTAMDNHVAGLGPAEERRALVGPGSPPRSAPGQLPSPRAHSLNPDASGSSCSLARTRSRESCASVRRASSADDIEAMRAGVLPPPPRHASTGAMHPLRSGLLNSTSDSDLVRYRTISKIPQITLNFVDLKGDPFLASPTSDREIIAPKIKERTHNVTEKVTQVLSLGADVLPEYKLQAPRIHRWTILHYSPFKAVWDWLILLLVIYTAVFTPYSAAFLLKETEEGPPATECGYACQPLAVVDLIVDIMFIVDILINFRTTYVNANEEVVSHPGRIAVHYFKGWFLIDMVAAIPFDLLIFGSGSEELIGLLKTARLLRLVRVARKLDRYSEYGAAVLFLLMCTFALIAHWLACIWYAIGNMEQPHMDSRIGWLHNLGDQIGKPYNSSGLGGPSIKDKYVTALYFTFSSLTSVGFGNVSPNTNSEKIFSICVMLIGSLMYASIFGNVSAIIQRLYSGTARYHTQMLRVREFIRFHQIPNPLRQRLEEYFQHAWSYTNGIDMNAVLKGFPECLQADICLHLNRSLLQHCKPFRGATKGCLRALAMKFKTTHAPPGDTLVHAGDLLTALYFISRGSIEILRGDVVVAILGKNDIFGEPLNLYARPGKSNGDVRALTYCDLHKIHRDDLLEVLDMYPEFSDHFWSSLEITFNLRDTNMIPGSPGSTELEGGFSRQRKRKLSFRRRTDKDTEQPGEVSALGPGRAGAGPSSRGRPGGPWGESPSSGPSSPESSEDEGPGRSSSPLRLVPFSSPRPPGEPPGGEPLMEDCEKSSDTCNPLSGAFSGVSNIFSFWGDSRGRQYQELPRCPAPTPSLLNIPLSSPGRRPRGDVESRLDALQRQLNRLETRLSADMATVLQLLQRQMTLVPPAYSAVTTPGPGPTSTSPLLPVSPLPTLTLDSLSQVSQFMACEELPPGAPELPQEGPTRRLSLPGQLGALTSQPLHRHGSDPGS

**Q.** For C[C@@H]1[C@H]2C[C@@H](C[C@H]1NC(=O)c1cc3c(F)cc(F)cc3[nH]1)C2(C)C, which IC50 [1] is on record?
**A.** Its IC50 is over 30 µM.

**Q.** And the Activity [2]?
**A.** The Activity was “Active”.

**Q.** What about the MIC90 [3] of the same molecule?
**A.** Its MIC90 is 0.012 µM (≈ 0.00399 µg/mL).

**Q.** What about the “growth inhibition (GI)” value [4] of the same molecule?
**A.** The value was 99.2%.

**Q.** What about the “growth inhibition (GI)” value [5] of the same molecule?
**A.** The value was 99.4%.

**Q.** And the AUMClast [6]?
**A.** The AUMClast was 137 hr.hr.ug/ml.

**Q.** And the Activity [7]?
**A.** The Activity was “Non-Toxic”.

**Q.** What about the MRT last [8] of the same molecule?
**A.** The MRT last was 8.49 h.

**Q.** What about the “inhibition (INH)” value (Cytochrome P450 2C9) of the same molecule?
**A.** The value was -5.2%.

**Q.** What about the AUMClast [9] of the same molecule?
**A.** Its AUMClast is 433 hr2.ug/g.

**Q.** And the “fold change (FC)” value [10]?
**A.** Its value is 2.5.

**Q.** And the Activity [11]?
**A.** Its Activity is 0.6 log10CFU.

**Q.** What about the MIC [12] of the same molecule?
**A.** Its MIC is 23 µM (≈ 7.65 µg/mL).

**Q.** What about the Drug uptake [13] of the same molecule?
**A.** The Drug uptake was “Active”.

**Q.** And the Activity [14]?
**A.** Its Activity is “Non-Toxic”.

**Q.** What about the Activity [15] of the same molecule?
**A.** Its Activity is 2.12 log10CFU.
